Molecules are shown by their SMILES. Where only a bound is given, the exact number is not on record here.

For assay [1], the target named is Metabotropic glutamate receptor 5 (Rattus norvegicus) (UniProt P31424). In words: Induction of rat mGluR5 activation expressed in HEK293A cells assessed as maximal response in presence of glutamate. It is filed as cell-based. Particulars: HEK293-A. A digest of the protocol:
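Potentiator mode in rat mGluR5 HEK293A cells loaded with Fluo4-AM (4.0 µM, 45 min, 37 °C) in HBSS/20 mM Hepes/2.5 mM probenecid, pH 7.4. Compound added at 19 s, then submaximal glutamate (150–165 nM) at 109 s. Calcium fluorescence read and compared with maximal glutamate response. Vehicle 0.3% DMSO. Triplicate on three days.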

Assay [2] shares this target. In words: (§1) Antagonist activity at rat mGluR5 expressed in HEK293A cells assessed as inhibition of glutamate-induced calcium fluorescence. It is filed as functional, cell-based. Particulars: HEK293-A. More on the design: concentration or dose not given beside the values.
Assay [3] concerns the target T1, Metabotropic glutamate receptor 5 (Rattus norvegicus, UniProt P31424). Described as §1. It is filed as functional, cell-based, HEK293-A.
The target of assay [4] is T1, Metabotropic glutamate receptor 5. As to the kind of experiment: Activity at rat mGluR5 expressed in HEK293A cells. It is filed as cell-based, HEK293-A.
For assay [5] the target is unchanged. As to the kind of experiment: Displacement of [3H]methoxy-PEPy from rat mGluR5 expressed in HEK293A cells. Format: cell-based, HEK293-A. A digest of the protocol:
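Membranes from HEK293A cells with rat mGluR5 were incubated with 2 nM (final) [³H]methoxy-PEPy in 50 mM Tris, 0.9% NaCl, pH 7.4. Incubation was 60 min at room temperature with shaking. Bound ligand was separated by GF/B filtration with four buffer washes and counted by scintillation. MPEP defined nonspecific binding. Triplicate on three days.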
For orientation: Loss of bound radioactivity is the signal in a displacement assay; it reports binding, not function.

Chain of Metabotropic glutamate receptor 5 (Rattus norvegicus) (P31424 21-1203 limits assumed): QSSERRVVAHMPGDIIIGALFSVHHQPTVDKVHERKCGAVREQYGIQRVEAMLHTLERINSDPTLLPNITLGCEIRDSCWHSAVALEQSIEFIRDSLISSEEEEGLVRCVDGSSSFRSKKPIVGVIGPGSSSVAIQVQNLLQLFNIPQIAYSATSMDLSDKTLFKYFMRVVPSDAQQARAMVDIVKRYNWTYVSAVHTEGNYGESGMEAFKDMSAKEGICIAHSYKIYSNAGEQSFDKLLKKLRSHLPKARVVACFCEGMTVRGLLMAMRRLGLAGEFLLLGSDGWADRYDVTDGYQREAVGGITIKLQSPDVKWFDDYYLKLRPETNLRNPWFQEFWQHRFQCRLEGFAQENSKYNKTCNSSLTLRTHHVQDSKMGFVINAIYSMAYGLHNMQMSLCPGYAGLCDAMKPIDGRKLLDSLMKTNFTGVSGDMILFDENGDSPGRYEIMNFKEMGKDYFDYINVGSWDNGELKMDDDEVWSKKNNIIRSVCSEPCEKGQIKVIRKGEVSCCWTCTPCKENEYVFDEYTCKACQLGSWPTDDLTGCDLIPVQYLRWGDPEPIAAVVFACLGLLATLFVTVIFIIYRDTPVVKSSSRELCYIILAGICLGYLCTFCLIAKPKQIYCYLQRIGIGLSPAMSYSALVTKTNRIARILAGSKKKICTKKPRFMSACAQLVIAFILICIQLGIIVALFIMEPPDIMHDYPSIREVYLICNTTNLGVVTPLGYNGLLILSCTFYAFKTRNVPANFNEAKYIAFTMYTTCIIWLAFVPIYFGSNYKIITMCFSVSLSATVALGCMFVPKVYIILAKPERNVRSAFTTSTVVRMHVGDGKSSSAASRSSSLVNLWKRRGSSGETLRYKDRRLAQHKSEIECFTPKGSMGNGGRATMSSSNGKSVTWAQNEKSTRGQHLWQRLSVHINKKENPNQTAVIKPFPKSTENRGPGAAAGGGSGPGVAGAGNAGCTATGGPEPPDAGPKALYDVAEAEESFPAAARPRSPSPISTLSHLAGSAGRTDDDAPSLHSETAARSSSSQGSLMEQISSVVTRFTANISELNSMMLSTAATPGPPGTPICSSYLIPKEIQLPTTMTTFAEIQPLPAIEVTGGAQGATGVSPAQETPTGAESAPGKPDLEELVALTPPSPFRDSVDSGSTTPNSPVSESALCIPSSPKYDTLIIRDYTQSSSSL
T1 sequence (P31424 whole entry): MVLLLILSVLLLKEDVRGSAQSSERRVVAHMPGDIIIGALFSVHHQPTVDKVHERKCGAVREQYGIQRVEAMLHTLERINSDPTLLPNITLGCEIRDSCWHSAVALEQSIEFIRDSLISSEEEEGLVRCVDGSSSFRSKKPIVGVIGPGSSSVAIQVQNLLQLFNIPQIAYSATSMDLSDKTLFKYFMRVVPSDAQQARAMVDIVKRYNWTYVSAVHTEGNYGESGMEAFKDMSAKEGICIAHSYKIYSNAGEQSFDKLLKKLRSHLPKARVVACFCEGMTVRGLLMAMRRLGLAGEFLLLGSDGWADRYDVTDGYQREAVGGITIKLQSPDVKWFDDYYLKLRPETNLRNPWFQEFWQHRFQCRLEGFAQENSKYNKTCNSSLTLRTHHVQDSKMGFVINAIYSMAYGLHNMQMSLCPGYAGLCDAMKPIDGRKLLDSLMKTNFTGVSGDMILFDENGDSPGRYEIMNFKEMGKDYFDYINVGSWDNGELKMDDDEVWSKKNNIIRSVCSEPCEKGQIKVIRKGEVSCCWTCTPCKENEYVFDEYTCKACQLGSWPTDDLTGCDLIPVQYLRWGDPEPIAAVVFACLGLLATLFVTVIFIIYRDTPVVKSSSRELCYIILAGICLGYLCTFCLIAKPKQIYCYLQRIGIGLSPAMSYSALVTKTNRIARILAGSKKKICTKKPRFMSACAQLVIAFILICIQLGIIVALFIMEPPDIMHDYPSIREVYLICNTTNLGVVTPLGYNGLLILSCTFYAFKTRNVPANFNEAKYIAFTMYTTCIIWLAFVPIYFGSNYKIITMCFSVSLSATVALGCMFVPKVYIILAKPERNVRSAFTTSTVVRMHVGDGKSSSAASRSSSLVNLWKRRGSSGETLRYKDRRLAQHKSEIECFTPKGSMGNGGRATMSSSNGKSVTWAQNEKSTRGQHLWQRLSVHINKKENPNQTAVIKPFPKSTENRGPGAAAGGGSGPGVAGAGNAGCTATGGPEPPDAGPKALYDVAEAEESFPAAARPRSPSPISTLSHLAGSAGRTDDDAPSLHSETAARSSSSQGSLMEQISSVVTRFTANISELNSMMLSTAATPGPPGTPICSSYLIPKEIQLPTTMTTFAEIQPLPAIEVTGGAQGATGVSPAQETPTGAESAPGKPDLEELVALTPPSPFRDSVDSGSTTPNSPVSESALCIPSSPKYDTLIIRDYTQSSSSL

In the case of `N#Cc1cccc(C(=O)Nc2cc(-c3ccccc3)nn2-c2ccccc2)c1`, the Activity in assay [1] was < 70%.

Take `Cc1ccc(C#Cc2cncc(Br)c2)nc1`: the Activity in assay [2] amounted to 50%.

Broadly, the IC50 is the concentration needed to halve the response being measured. Take `Cc1cc(C#Cc2cncnc2)ccc1F`: the Activity in assay [2] was 100%. Moreover, the IC50 in assay [3] came to 0.35 µM.

By EC50 is commonly meant the concentration at which the effect is half-maximal. Consider `O=Cc1ccc(C#Cc2cncnc2)cc1`, for which the half-maximal effective concentration (EC50) in assay [4] is 7.9 µM.

Consider `Clc1cccc(C#Cc2cncnc2)c1`, for which the Activity in assay [2] is 100%. In addition, the IC50 in assay [3] was determined as 0.034 µM.

Regarding `O=C(Nc1cccc(F)c1)c1cccc(Cl)c1`, the Activity in assay [2] came to 58%. Moreover, the EC50 in assay [3] is 0.297 µM.

As for `Clc1ccc(C#Cc2cncnc2)cc1`, the EC50 in assay [4] worked out at 3.9 µM.

In assay [4], `Cc1ccc(C#Cc2cncnc2)cc1` displayed an EC50 of 3.3 µM. In assay [1], the Activity was 99%.

In the case of `COc1cccc(C#Cc2ccc(C)cn2)c1`, in assay [2], the Activity came out at 50%.

The compound `CCc1ccc(C#Cc2cncnc2)cc1` came in with a half-maximal effective concentration (EC50) in assay [4] of 18.8 µM.

With `Fc1cccc(/C=N/N=C/c2cccc(F)c2)c1`, the Activity in assay [1] was < 70%.

Consider `FC(F)(F)c1cccc(C#Cc2cncnc2)c1`, for which the Activity in assay [2] is 100%. Also, the IC50 in assay [3] came to 0.45 µM.

Regarding `Cc1cccc(C#Cc2cncnc2)c1`, the Activity in assay [2] was determined as 100%. Also, in assay [3], the IC50 amounted to 0.007 µM.

The Ki is the equilibrium dissociation constant of an inhibitor or competing ligand from its target. On to `C(#Cc1cncnc1)c1ccccc1`, for which, in assay [2], the Activity was found to be 71%. In addition, in assay [3], the IC50 came to 0.48 µM. The inhibition constant (Ki) in assay [5] amounted to 0.126 µM.

As for `O=C(Nc1ccc(Cl)cc1CN1C(=O)c2ccccc2C1=O)c1ccccc1O`, in assay [1], the Activity was < 70%.

In the case of `Fc1cc(F)cc(C#Cc2cncnc2)c1`, the Activity in assay [2] is 100%. Further, the IC50 in assay [3] came to 6.4 µM.

For the compound `C(#Cc1cncnc1)c1ccc(-c2ccccc2)cc1`, the Activity in assay [2] turned out to be 100%. Moreover, the IC50 in assay [3] came out at 7.8 µM.

Turning to `Cc1ccc(C)c(C#Cc2cncnc2)c1`, the Activity in assay [2] was 58%. Moreover, in assay [3], the half-maximal inhibitory concentration (IC50) came out at 11.2 µM.

Values taken from ChEMBL document CHEMBL1157524, “Synthesis and SAR of a mGluR5 allosteric partial antagonist lead: unexpected modulation of pharmacology with slight structural modifications to a 5-(phenylethynyl)pyrimidine scaffold” (Bioorg Med Chem Lett, 2008).
